# Calls of active or inactive are those of the source. The rule behind the calls is not given here.
# How the values were obtained:
# [1] = tested on: PC-3; assay: Growth inhibition of human PC3 cells by sulforhodamine B assay; format: functional, cell-based
# In short: (§1)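 SRB assay. DU 145 cells were grown in IMEM with 10% FBS and gentamicin, PC-3 in RPMI 1640 with 10% FBS and gentamicin, and HeLa in BME with 10% FBS and gentamicin. Cytotoxicity was read as a fall in cell density below the density at the time of drug addition. Each concentration was tested in triplicate, n = 2–9 independent experiments. IC50 is the concentration giving 50% inhibition of proliferation versus vehicle control, interpolated from a 4-parameter nonlinear regression; mean ± SE.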
# [2] = tested on: DU-145; assay: Growth inhibition of human DU145 cells by sulforhodamine B assay; format: functional, cell-based; in short: as §1
# [3] = tested on: HeLa; assay: Growth inhibition of human HeLa cells by sulforhodamine B assay; format: functional, cell-based; in short: as §1
# [4] = tested on: A10; assay: Growth inhibition of rat A10 cells by sulforhodamine B assay; format: cell-based
# [5] = tested on: DU-145; assay: Inhibition of colony formation of human DU145 cells incubated for 4 hrs followed by drug wash-out and measured after 14 days post drug wash-out by crystal violet staining based clonogenic assay; format: functional, cell-based
# In short: (§2)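 300 DU 145 cells were allowed to adhere, then exposed to vehicle (0.5% DMSO final) or compound for 4 h. Washed with DPBS and regrown in fresh medium. Fixed and stained with 0.5% crystal violet in 10% methanol; colonies counted. Legend states 9 days, methods 14 days. One-way ANOVA with Dunnett's post-hoc test; n = 2–9 experiments.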
# [6] = tested on: HeLa; assay: Induction of apoptosis in human HeLa cells assessed as increase in PARP cleavage at 10 uM after 24 hrs by immunoblotting method; format: functional, cell-based
# In short: (§3)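 HeLa and DU 145 cells were given vehicle, BI2536 (100 nM) or test compounds (10 µM) for 24 h. Lysed with protease inhibitors; equal protein run on SDS-PAGE, transferred to PVDF, and probed for cleaved PARP (1:1000) with actin as loading control; ECL detection.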
# [7] = tested on: DU-145; assay: Induction of apoptosis in human DU145 cells assessed as increase in PARP cleavage at 10 uM after 24 hrs by immunoblotting method; format: functional, cell-based; in short: as §3
# [8] = tested on: SK-OV-3; assay: Growth inhibition of human SKOV3 cells by sulforhodamine B assay; format: functional, cell-based
# In short: (§4)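 Isogenic ovarian pair: parental SK-OV-3 and its Pgp-expressing single-cell clone SK-OV-3/MDR-1-M6/6, tested by SRB assay. IC50 is interpolated from a 4-parameter nonlinear regression against vehicle control. Rr = IC50 in M6/6 divided by IC50 in SK-OV-3.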
# [9] = tested on: SK-OV-3; assay: Growth inhibition of human SKOV3-MDR1-M6/6 cells by sulforhodamine B assay; format: functional, cell-based; in short: as §4
# [10] = tested on: SK-OV-3; assay: Resistance index, ratio of IC50 for human SKOV3-MDR1-M6/6 cells to IC50 for human SKOV3 cells; format: functional; in short: as §4
# [11] = target: T1, Tubulin (Sus scrofa) (UniProt P02554+P02550); assay: Inhibition of porcine tubulin polymerization at 10 uM incubated for 1 hr by turbidimetry; format: protein assay
# [12] = tested on: HeLa; assay: Induction of monopolar mitotic spindles in human HeLa cells at 7.5 uM incubated for 18 hrs by indirect immunofluorescence microscopy; format: functional, cell-based
# In short: (§5)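 Cells adhered overnight on glass coverslips, then were treated for 18 h. They were fixed in cold methanol (4 °C, 5 min) and blocked with 10% bovine calf serum for 20 min. Stained with monoclonal anti-β-tubulin (1:400, 2 h, 37 °C), then FITC anti-mouse IgG (1:200, 1 h, 37 °C), and 0.1 µg/mL DAPI. Spindles scored by indirect immunofluorescence; BI2536 at 100 nM served as positive control.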
# [13] = tested on: HeLa; assay: Induction of aberrant bipolar mitotic spindles in human HeLa cells at 7.5 uM incubated for 18 hrs by indirect immunofluorescence microscopy; format: functional, cell-based; in short: as §5
# [14] = tested on: PC-3; assay: Induction of monopolar mitotic spindles in human PC3 cells at 7.5 uM incubated for 18 hrs by indirect immunofluorescence microscopy; format: functional, cell-based; in short: as §5
# [15] = tested on: PC-3; assay: Induction of aberrant bipolar mitotic spindles in human PC3 cells at 7.5 uM incubated for 18 hrs by indirect immunofluorescence microscopy; format: functional, cell-based; in short: as §5
# [16] = target: Serine/threonine-protein kinase PLK1 (Homo sapiens) (UniProt P53350); assay: Inhibition of PLK1 Thr210 phosphorylation in human HeLa cells at 10 uM by immunoblotting method; format: cell-based
# In short: (§6)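 HeLa and DU 145 cells were given vehicle, 100 nM BI 2536 or 10 µM test compounds. Lysed and immunoblotted for total PLK1 and phospho-Thr210-PLK1.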
# [17] = target: Serine/threonine-protein kinase PLK1 (Homo sapiens) (UniProt P53350); assay: Inhibition of PLK1 Thr210 phosphorylation in human DU145 cells at 10 uM by immunoblotting method; format: cell-based; details: DU-145; in short: as §6
# [18] = tested on: HeLa; assay: Inhibition of PLK1 protein accumulation in human HeLa cells at 10 uM by immunoblotting method; format: functional, cell-based; in short: as §6
# [19] = tested on: DU-145; assay: Inhibition of PLK1 protein accumulation in human DU145 cells at 10 uM by immunoblotting method; format: functional, cell-based; in short: as §6
# [20] = tested on: HeLa; assay: Induction of apoptosis in human HeLa cells assessed as increase in PARP cleavage at 100 nM after 24 hrs by immunoblotting method; format: functional, cell-based; in short: as §3
# [21] = tested on: DU-145; assay: Induction of apoptosis in human DU145 cells assessed as increase in PARP cleavage at 100 nM after 24 hrs by immunoblotting method; format: functional, cell-based; in short: as §3
# [22] = tested on: HeLa; assay: Induction of monopolar mitotic spindles in human HeLa cells at 100 nM incubated for 18 hrs by indirect immunofluorescence microscopy; format: functional, cell-based; in short: as §5
# [23] = tested on: PC-3; assay: Induction of monopolar mitotic spindles in human PC3 cells at 100 nM incubated for 18 hrs by indirect immunofluorescence microscopy; format: functional, cell-based; in short: as §5
# [24] = tested on: HeLa; assay: Inhibition of PLK1 protein accumulation in human HeLa cells at 100 nM by immunoblotting method; format: functional, cell-based; in short: as §6
# [25] = tested on: DU-145; assay: Inhibition of PLK1 protein accumulation in human DU145 cells at 100 nM by immunoblotting method; format: functional, cell-based; in short: as §6
# [26] = tested on: PC-3; assay: Induction of cell cycle arrest in human PC3 cells at 1.5 uM to 5 uM incubated for 18 hrs by flow cytometry method; format: functional, cell-based
# In short: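 PC-3 cells were treated with vehicle (DMSO) or compound for 18 h. Stained with Krishan's reagent (propidium iodide), and DNA content read by flow cytometry for cell cycle distribution.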
# [27] = target: T1, Tubulin (Sus scrofa); assay: Inhibition of porcine tubulin polymerization at 10 to 100 uM incubated for 1 hr by turbidimetry; format: protein assay
# [28] = tested on: HeLa; assay: Induction of monopolar mitotic spindles in human HeLa cells at 10 uM incubated for 18 hrs by indirect immunofluorescence microscopy; format: functional, cell-based; in short: as §5
# [29] = tested on: HeLa; assay: Induction of aberrant bipolar mitotic spindles in human HeLa cells at 10 uM incubated for 18 hrs by indirect immunofluorescence microscopy; format: functional, cell-based; in short: as §5
# [30] = tested on: PC-3; assay: Induction of monopolar mitotic spindles in human PC3 cells at 10 uM incubated for 18 hrs by indirect immunofluorescence microscopy; format: functional, cell-based; in short: as §5
# [31] = tested on: PC-3; assay: Induction of aberrant bipolar mitotic spindles in human PC3 cells at 10 uM incubated for 18 hrs by indirect immunofluorescence microscopy; format: functional, cell-based; in short: as §5
# [32] = tested on: DU-145; assay: Selectivity index, ratio of IC50 for human PC3 cells to IC50 for human DU145 cells; format: functional
# In short: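 Ratio of SRB IC50 values from PC-3 and DU 145 prostate cells, each measured by 4-parameter nonlinear regression of triplicate concentration-response data.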
# [33] = tested on: DU-145; assay: Inhibition of colony formation of human DU145 cells at 5 to 20 uM incubated for 4 hrs followed by drug wash-out and measured after 9 days post drug wash-out by crystal violet staining based clonogenic assay; format: functional, cell-based; in short: as §2
# [34] = tested on: HeLa; assay: Induction of monopolar mitotic spindles in human HeLa cells at 25 uM incubated for 18 hrs by indirect immunofluorescence microscopy; format: functional, cell-based; in short: as §5
# [35] = tested on: HeLa; assay: Induction of aberrant bipolar mitotic spindles in human HeLa cells at 25 uM incubated for 18 hrs by indirect immunofluorescence microscopy; format: functional, cell-based; in short: as §5
# [36] = tested on: PC-3; assay: Induction of monopolar mitotic spindles in human PC3 cells at 25 uM incubated for 18 hrs by indirect immunofluorescence microscopy; format: functional, cell-based; in short: as §5
# [37] = tested on: PC-3; assay: Induction of aberrant bipolar mitotic spindles in human PC3 cells at 25 uM incubated for 18 hrs by indirect immunofluorescence microscopy; format: functional, cell-based; in short: as §5
# T1 sequence (P02550 whole entry, looked up): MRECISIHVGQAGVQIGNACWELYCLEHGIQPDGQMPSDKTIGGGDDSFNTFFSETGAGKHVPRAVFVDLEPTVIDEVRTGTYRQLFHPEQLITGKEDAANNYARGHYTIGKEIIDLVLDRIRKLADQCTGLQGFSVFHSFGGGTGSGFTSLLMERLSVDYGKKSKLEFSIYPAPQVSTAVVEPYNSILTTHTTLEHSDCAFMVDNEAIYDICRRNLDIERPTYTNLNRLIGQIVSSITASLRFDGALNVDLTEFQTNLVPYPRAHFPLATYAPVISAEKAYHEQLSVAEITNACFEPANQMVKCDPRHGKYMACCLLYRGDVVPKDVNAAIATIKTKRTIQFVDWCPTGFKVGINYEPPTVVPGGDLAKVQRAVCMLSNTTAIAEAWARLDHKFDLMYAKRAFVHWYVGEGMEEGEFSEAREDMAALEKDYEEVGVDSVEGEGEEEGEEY
# T1 sequence (P02554 whole entry, looked up): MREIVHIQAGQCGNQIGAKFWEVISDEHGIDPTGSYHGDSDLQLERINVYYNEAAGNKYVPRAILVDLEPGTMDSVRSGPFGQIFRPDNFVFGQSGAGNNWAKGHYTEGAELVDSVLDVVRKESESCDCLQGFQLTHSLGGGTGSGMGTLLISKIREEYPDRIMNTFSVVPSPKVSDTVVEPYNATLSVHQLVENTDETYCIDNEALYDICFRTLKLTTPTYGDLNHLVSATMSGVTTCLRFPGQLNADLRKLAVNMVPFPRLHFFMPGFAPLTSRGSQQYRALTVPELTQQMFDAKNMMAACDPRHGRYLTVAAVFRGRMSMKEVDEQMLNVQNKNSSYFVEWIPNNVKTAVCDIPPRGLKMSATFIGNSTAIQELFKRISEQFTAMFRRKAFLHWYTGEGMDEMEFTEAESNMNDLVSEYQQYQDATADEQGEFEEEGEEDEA
# Sequence of Serine/threonine-protein kinase PLK1 (Homo sapiens) (P53350 whole entry): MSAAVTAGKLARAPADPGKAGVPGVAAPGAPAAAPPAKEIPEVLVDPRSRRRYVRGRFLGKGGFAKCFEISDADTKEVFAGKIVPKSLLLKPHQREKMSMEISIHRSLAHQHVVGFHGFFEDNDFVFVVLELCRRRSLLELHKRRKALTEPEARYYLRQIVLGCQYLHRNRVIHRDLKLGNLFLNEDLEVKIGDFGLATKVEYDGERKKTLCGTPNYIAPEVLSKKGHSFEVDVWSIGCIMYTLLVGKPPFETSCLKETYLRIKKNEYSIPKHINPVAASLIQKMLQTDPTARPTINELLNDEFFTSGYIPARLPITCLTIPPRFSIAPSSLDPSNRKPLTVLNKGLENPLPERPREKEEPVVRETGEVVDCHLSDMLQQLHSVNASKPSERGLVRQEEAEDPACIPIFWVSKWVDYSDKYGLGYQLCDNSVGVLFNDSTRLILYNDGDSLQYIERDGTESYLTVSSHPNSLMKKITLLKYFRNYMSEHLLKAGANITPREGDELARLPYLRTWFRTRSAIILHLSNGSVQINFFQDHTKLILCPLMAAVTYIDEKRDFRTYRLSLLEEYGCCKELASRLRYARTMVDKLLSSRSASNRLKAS
SMILES,IC50 [1] [nM],IC50 [2] [nM],IC50 [3] [nM],IC50 [4] [nM],inhibition [5],Activity [6],Activity [7],IC50 [8] [nM],IC50 [9] [nM],Ratio IC50 [10],inhibition [11],inhibition [16],inhibition [17],inhibition [18],inhibition [19],also measured
C=C1C(=O)O[C@H]2[C@H]1[C@H](OC(=O)[C@@]1(C)O[C@H]1C)[C@H](OC(C)=O)/C(C(=O)OC)=C\[C@H]1O[C@H]1[C@]1(C)O[C@H]21,3100,2600,1900,1100,Dose-dependent effect,Active,Active,820,2000,2.4,Active,inactive,inactive,inactive,inactive,Activity [12]: Active; Activity [13]: Active; Activity [14]: Active; Activity [15]: Active
CC[C@@H]1C(=O)N(C)c2cnc(Nc3ccc(C(=O)NC4CCN(C)CC4)cc3OC)nc2N1C1CCCC1,,,,,,,,,,,,,,,,Activity [20]: Active; Activity [21]: Active; Activity [22]: Active; Activity [23]: Active; inhibition [24]: Active; inhibition [25]: Active
C=C1C(=O)O[C@H]2[C@H]1[C@H](OC(=O)[C@@]1(C)O[C@H]1C)[C@H](OC(C)=O)/C(C(=O)OC)=C\C=C/[C@]1(C)O[C@H]21,1700,1800,1700,1700,Dose-dependent effect,Active,Active,570,1400,2.5,,inactive,inactive,inactive,inactive,Activity [26]: inactive; inhibition [27]: Active; Activity [28]: Active; Activity [29]: Active; Activity [30]: Active; Activity [31]: Active
C=C1C(=O)O[C@H]2[C@H]1[C@H](OC(=O)[C@@]1(C)O[C@H]1C)[C@@H](OC(C)=O)[C@@]1(C(=O)OC)C=CC=C(C)[C@H]21,670,180,,,,,,,,,,,,,,Ratio IC50 [32]: 3.7
CC(=O)O[C@H]1C(=O)[C@@]2(C)[C@H]([C@H](OC(=O)c3ccccc3)[C@]3(O)C[C@H](OC(=O)[C@H](O)[C@@H](NC(=O)c4ccccc4)c4ccccc4)C(C)=C1C3(C)C)[C@]1(OC(C)=O)CO[C@@H]1C[C@@H]2O [PACLITAXEL],40,4,3.5,,,,,6.2,1010,162.9,,,,,,
C=C1C(=O)O[C@H]2[C@H]1[C@H](OC(=O)[C@@]1(C)O[C@H]1C)[C@H](OC(C)=O)/C(C(=O)OC)=C\C[C@@H](O)[C@]1(C)O[C@H]21,8700,5900,3800,3000,Dose-dependent effect,Active,Active,1700,4400,2.6,Active,inactive,inactive,inactive,inactive,inhibition [33]: Active; Activity [34]: Active; Activity [35]: Active; Activity [36]: Active; Activity [37]: Active

# From ChEMBL document CHEMBL3580605, “Melampodium leucanthum, a source of cytotoxic sesquiterpenes with antimitotic activities” (J Nat Prod, 2015)
